Sampled rows, rich in hits. Any-hit rate of the full collection: about 3.6%.
VIM-2 inh – VIM-2 metallo-beta-lactamase inhibitors, primary screen, biochemical, epi-absorbance readout, Pseudomonas aeruginosa enzyme. purified VIM-2, nitrocefin hydrolysis, epi-absorbance fluorescence. inhibition, % at 5.6 µM. actives 0.89% (n = 290,000). AID 1527, 2009;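 active = inhibition above the mean of all tested compounds plus 3 SD, cutoff set per screening run, cut at about 7.5% in these data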;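 also: red hydrolysis product quenches plate fluorescence so inhibitors raise well fluorescence; 0% = enzyme with DMSO and 100% = DMSO without enzyme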
PAFAH1B3 FP inh – PAFAH1B3 enzyme inhibitors, primary screen, biochemical, fluorescence polarization, human; Platelet-activating factor acetylhydrolase IB subunit alpha1 (Homo sapiens), Q15102; recombinant PAFAH1B3, FP-rhodamine probe; inhibition, % at 3.39 µM; actives 0.28% (n = 340,000); AID 492972, 2010;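 active = inhibition above the screen-wide average of all tested compounds plus 3 SD, cut at about 25% in these data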;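 also: 0% = enzyme with DMSO only and 100% = wells lacking PAFAH1B3 protein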
Target sequence (Q15102 whole entry, looked up): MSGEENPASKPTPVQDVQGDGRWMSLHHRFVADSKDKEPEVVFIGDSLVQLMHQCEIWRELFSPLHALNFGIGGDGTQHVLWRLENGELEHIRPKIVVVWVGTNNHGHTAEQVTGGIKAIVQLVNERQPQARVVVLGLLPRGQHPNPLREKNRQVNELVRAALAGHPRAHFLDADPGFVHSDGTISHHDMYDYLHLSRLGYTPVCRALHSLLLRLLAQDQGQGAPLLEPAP
PAFAH1B2 inh – PAFAH1B2 enzyme inhibitors, primary screen, biochemical, fluorescence polarization, human; recombinant PAFAH1B2, FP-rhodamine activity probe; inhibition, % at 3.39 µM; actives 1.2% (n = 340,000);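 active = inhibition above the mean of all tested compounds plus 3 SD, cut at about 24% in these data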;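 also: 0% = enzyme with DMSO and 100% = wells lacking PAFAH1B2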
Target sequence (P68402 whole entry, looked up): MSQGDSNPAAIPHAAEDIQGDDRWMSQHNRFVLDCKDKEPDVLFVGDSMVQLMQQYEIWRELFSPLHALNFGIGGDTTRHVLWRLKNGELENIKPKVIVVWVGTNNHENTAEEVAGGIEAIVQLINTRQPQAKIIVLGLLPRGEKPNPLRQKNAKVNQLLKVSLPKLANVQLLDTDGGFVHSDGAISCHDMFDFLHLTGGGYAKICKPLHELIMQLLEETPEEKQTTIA
PAFAH2 FP inh – PAFAH2 enzyme inhibitors, primary screen, biochemical, fluorescence polarization, human; Platelet-activating factor acetylhydrolase 2, cytoplasmic (Homo sapiens), Q99487; recombinant PAFAH2, FP-rhodamine activity probe; inhibition, % at 3.39 µM; actives 0.99% (n = 340,000); AID 492956, 2010;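 active = inhibition above the mean over all tested compounds plus 3 SD, cut at about 30% in these data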;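 also: inhibitors block probe labeling of enzyme so polarization drops; 0% = enzyme with DMSO and 100% = wells lacking PAFAH2 protein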
pPAFAH FP inh – pPAFAH enzyme inhibitors, primary screen, biochemical, fluorescence polarization, human. Platelet-activating factor acetylhydrolase (Homo sapiens), Q13093. recombinant pPAFAH, FP-rhodamine probe fluorescence polarization. inhibition, % at 3.39 µM. actives 1.5% (n = 330,000);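 active = inhibition above the mean inhibition across the screen plus 3 SD, cut at about 25% in these data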;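 also: inhibitors block binding of the rhodamine activity-based probe so polarization drops; 0% = enzyme with DMSO and 100% = wells lacking pPAFAH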
IMP-1 inhibitor – IMP-1 metallo-beta-lactamase inhibitors, primary screen, biochemical, epi-absorbance readout, Pseudomonas aeruginosa enzyme. metallo-beta-lactamase IMP-1 (Pseudomonas aeruginosa). purified IMP-1, nitrocefin hydrolysis, epi-absorbance fluorescence. inhibition, % at 5.6 µM. actives 0.45% (n = 290,000);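 active = inhibition above the mean plus 3 SD of all compounds in the same screening run, cut at about 4.5% in these data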;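 also: 0% = IMP-1 with DMSO and 100% = DMSO wells lacking enzyme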
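System: Purified recombinant IMP-1 metallo-beta-lactamase enzyme | Measured by: Fluorescence quenching readout, ex 480/em 530 nm | Replication: Singlicate | Incubation: 15 min preincubation plus 25 min reaction at 25 °C | Evaluation: Percent inhibition from optical density relative to buffer-blank wells | Benchmarks: DMSO with and without IMP-1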
Active calls of the source: *; · = no result given.

SMILES	VIM-2 inh	PAFAH1B3 FP inh	PAFAH1B2 inh	PAFAH2 FP inh	pPAFAH FP inh	IMP-1 inhibitor
CCOc1ccc(NC(=O)Nc2ccc3nsnc3c2)cc1	-6	5	-4	-5	5	-4
S=C(NCCCN1CCN(CCCNC(=S)NC2CCCCC2)CC1)NC1CCCCC1	·	8	5	8	·	·
CC(=O)c1ccc(-c2ccc(/C=C(/Sc3n[nH]c(C)n3)C(=O)O)o2)cc1	-2	20	10	14	21	1
CCN(CC)C(=O)CSc1nc2cc(S(=O)(=O)N3CCOCC3)ccc2n1CC	-3	12	-1	0	2	-3
O=C(COC(=O)CNC(=O)c1ccc(Cl)cc1Cl)NCc1ccco1	·	-2	3	11	7	·
Cc1c(OCC(=O)NCC2CCC(C(=O)O)CC2)ccc2c3c(c(=O)oc12)CCC3 (configuration not stated)	9.4*	2	-1	3	1	-4
COc1ccc(C(=NNc2ccccc2C(=O)O)c2ccc(OC)cc2)cc1	0	12	6	19	33*	-2
COc1cccc(CNc2ccc(N3CCCCC3)cc2)c1OC	1	5	-1	5	1	-3
C[C@@H](N)C(=O)NC[C@H]1CC[C@H](C(=O)N[C@@H](Cc2ccccc2)C(=O)O)CC1	-4	6	4	11	·	-2
O=C(Nc1cccc(C(F)(F)F)c1)C1=CC=CN2CCS(=O)(=O)N=C12	·	12	3	-1	-1	·
Cc1cc(NCCc2ccc(Cl)cc2)n2ncnc2n1	-1	-3	24*	-3	4	-1
COCCCNC(=O)C1Cc2cc(S(=O)(=O)N3CCCC3)ccc2N1C(C)=O (configuration not stated)	-1	5	5	-2	5	-3
Cc1cc(Oc2ccccc2)nc(SCC(=O)Nc2ccc(Cl)cc2Cl)n1	-5	1	0	-2	5	46*
O=C(O)CCN1C(=O)/C(=C2\C(=O)N(Cc3ccc(F)cc3)c3ccccc32)SC1=S	-1	7	11	1	-1	51*
Cc1cc(Cl)ccc1NC(=O)COC(=O)CCNS(=O)(=O)c1ccccc1	·	-1	4	3	34*	·
CC[C@H](C)[C@@H](CN[C@H](CCCCNC)CNC)NCC1CCCC1	12*	5	-2	-4	4	-3
O=C(COC(=O)c1ccccc1NC(=O)c1ccco1)Nc1ncc(Cl)cc1Cl	0	0	-4	8	6	-2
CN1C(=O)/C(=C2\SC(=S)N(CCCCCC(=O)O)C2=O)c2ccccc21	-2	5	3	-4	1	0
O=C(NCCO)c1cccc2c1C(=O)c1ccccc1-2	7.9*	5	3	0	-2	-2
Cc1[nH]n(C(N)=S)c(=O)c1N=Nc1ccc([N+](=O)[O-])cc1Cl	-7	6	0	27	·	-8
CCCCc1c(O)nc(SCC(=O)c2ccccc2)[nH]c1=O	0	19	8	11	0	12*
Cc1cccn2c(=O)c3cc(C(=O)NCCc4ccccc4)sc3nc12	4	3	3	-2	4	-2
COc1ccc(Nc2nc3ccccc3n3cnnc23)cc1Cl	1	10	9	11	7	-2
CCCCn1c(NS(=O)(=O)c2ccccc2)c(S(=O)(=O)c2ccc(C)cc2)c2nc3ccccc3nc21	-1	66*	36*	57*	10	-4
O=C(NCc1ccco1)c1cc2nc(-c3cccs3)cc(C(F)(F)F)n2n1	8.6*	5	3	6	-2	-5
SMILES	VIM-2 inh	PAFAH1B3 FP inh	PAFAH1B2 inh	PAFAH2 FP inh	pPAFAH FP inh	IMP-1 inhibitor
Cc1nc(C)c(C(=O)Nc2nc3c(C)cccc3s2)o1	0	10	3	17	30*	-2
O=C(N=C1SC2CS(=O)(=O)CC2N1c1ccc(F)cc1)C1CC1 (configuration not stated)	-1	9	1	3	3	-3
CCOc1ccc(C(C)=O)cc1COC(=O)c1ccccc1C(=O)N(C)Cc1ccccc1	·	-3	1	6	·	·
O=C(CSc1nc(NS(=O)(=O)c2ccccc2)cc(=O)[nH]1)Nc1ccccc1C(F)(F)F	-1	11	2	-7	-1	0
O=C(NCCS(=O)(=O)c1ccc(Br)cc1)c1ccc(Cl)cc1	-1	-2	28*	5	5	-3
O=C(CN(C(=O)c1csnn1)c1ccccc1F)NC1CCCCC1	-4	0	0	-11	10	1
Cc1ccccc1NS(=O)(=O)c1ccc(C(=O)N2CCN(c3ccccn3)CC2)cc1	-3	-4	2	-1	26*	-3
COCCn1c(C)cc(C(=O)CSc2nc3ccccc3c(=O)n2Cc2ccco2)c1C	0	1	-2	-5	-3	-4
COCc1n[nH]c(=S)n1-c1cccc2ccccc12	8.0*	-1	1	2	3	-3
CCN(CC)c1ccc(N=Cc2ccccc2[N+](=O)[O-])cc1	-1	10	0	4	33*	-2
Cc1ccc(C)c(SCC(=O)NCc2ccco2)c1	-3	3	7	0	-4	-2
O=C(COC(=O)/C=C/c1ccccc1)NCc1ccc2c(c1)OCO2	·	-3	0	14	6	·
Cc1cc(C)c(S(=O)(=O)Nc2cc(SCC(=O)O)c(O)c3ccccc23)cc1C	0	·	·	·	16	-1
NC(=O)C(CC(=O)O)NC(=O)[C@@H]1CCCNc2c(I)cc([N+](=O)[O-])cc2C(=O)N[C@@H](CO)C(=O)N[C@@H](Cc2ccc(O)cc2)C(=O)N1 (some centres not stated)	-3	7	8	-1	26*	-1
Cc1ccccc1Nc1nc(N)nc(COC(=O)CCNS(=O)(=O)c2ccccc2)n1	·	-2	3	5	28*	·
CCn1c(CSc2nnc(-c3cccnc3)n2-c2ccccc2C)nc2cc(C(=O)O)ccc21	0	·	·	·	42*	-2
CCC(c1nnc(SCC(=O)Nc2ccc(C(C)=O)cc2)n1C1CCCCC1)N(C)C (configuration not stated)	12*	5	2	5	11	-3
CCN(c1ccccc1)S(=O)(=O)c1ccc(Cl)c(NC(=O)COC(=O)c2ccc(O)cc2)c1	-3	1	-3	67*	34*	-3
COc1cc(OC)c(OC)cc1/C=C/C(=O)OCC(=O)Nc1c(C)n(C)n(-c2ccccc2)c1=O	·	4	-4	10	·	·
Cc1ncc(CO)c2c1Oc1nc(-c3ccccc3)nc(SCC(=O)N(C)c3ccccc3)c1C2	2	·	·	·	-11	7.9*
COc1cc(OC)cc(C(=O)NCC(C)NC(=O)c2cc(OC)cc(OC)c2)c1 (configuration not stated)	·	8	-3	7	5	·

From PubChem BioAssay
